What was measured:
[1] = target: Tyrosine-protein kinase Fer (Homo sapiens) (UniProt P16591); assay: Competitive binding affinity to FER (unknown origin) at 10 uM in presence of ATP relative to control
Method in brief: (§1)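 In vitro ATP-site competition binding assay, part of profiling against a diverse panel of 128 kinases. Each compound was tested at a single concentration of 10 µM. Kinome selectivity was summarized as S15 selectivity scores.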

[2] = target: T1, Ephrin type-A receptor 6 (Homo sapiens) (UniProt Q9UF33); assay: Competitive binding affinity to EPHA6 (unknown origin) at 10 uM in presence of ATP relative to control; method in brief: as §1
T1 sequence (whole entry): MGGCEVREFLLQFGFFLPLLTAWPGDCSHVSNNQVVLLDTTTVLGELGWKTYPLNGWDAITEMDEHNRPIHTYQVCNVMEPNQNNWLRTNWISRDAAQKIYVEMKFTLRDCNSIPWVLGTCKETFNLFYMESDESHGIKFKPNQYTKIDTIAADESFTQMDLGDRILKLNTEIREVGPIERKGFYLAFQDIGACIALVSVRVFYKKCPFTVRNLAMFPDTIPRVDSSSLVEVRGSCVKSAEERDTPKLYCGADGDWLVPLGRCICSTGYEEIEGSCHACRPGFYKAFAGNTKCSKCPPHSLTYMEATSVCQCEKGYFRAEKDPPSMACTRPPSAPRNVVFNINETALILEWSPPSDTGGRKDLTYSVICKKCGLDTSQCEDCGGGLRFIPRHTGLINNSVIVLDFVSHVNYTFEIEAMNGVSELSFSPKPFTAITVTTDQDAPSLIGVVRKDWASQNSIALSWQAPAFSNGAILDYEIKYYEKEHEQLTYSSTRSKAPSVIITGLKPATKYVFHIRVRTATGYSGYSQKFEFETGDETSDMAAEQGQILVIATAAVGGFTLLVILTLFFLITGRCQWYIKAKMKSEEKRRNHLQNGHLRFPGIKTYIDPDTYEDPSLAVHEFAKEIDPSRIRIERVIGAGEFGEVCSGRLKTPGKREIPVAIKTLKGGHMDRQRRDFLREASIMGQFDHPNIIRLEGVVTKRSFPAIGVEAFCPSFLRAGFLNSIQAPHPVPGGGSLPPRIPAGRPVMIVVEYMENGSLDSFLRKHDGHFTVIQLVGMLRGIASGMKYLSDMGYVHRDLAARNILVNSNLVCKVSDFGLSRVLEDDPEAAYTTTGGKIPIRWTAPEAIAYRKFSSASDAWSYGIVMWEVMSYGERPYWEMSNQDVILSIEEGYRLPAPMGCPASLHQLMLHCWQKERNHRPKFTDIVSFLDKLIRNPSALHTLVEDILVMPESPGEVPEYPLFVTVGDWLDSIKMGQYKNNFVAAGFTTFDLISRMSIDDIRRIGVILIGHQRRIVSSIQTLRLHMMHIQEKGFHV

[3] = target: Dual specificity protein kinase CLK3 (Homo sapiens) (UniProt P49761); assay: Competitive binding affinity to CLK3 (unknown origin) at 10 uM in presence of ATP relative to control
[4] = target: Serine/threonine-protein kinase B-raf (Homo sapiens) (UniProt P15056); assay: Competitive binding affinity to BRAF (unknown origin) at 10 uM in presence of ATP relative to control
[5] = target: Tyrosine-protein kinase ABL2 (Homo sapiens) (UniProt P42684); assay: Competitive binding affinity to ABL2 (unknown origin) at 10 uM in presence of ATP relative to control
[6] = target: Ribosomal protein S6 kinase alpha-5 (Homo sapiens) (UniProt O75582); assay: Competitive binding affinity to RPS6KA5 kinase domain 1 (unknown origin) at 10 uM in presence of ATP relative to control
Method in brief: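 In vitro ATP-site competition binding assay across a diverse panel of 128 kinases, with compound tested at a single concentration. Kinase selectivity scores (S15) were calculated from the panel profiles.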

[7] = target: Mitogen-activated protein kinase 9 (Homo sapiens, UniProt P45984); assay: Competitive binding affinity to JNK2 (unknown origin) at 10 uM in presence of ATP relative to control
Method in brief: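 In vitro ATP-site competition binding assay across a diverse panel of 128 kinases, with each compound tested at a single concentration. Kinase binding is expressed relative to control.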

[8] = target: T2, Cyclin-G-associated kinase (Homo sapiens) (UniProt O14976); assay: Competitive binding affinity to GAK (unknown origin) at 10 uM in presence of ATP relative to control; method in brief: as §1
T2 sequence (whole entry): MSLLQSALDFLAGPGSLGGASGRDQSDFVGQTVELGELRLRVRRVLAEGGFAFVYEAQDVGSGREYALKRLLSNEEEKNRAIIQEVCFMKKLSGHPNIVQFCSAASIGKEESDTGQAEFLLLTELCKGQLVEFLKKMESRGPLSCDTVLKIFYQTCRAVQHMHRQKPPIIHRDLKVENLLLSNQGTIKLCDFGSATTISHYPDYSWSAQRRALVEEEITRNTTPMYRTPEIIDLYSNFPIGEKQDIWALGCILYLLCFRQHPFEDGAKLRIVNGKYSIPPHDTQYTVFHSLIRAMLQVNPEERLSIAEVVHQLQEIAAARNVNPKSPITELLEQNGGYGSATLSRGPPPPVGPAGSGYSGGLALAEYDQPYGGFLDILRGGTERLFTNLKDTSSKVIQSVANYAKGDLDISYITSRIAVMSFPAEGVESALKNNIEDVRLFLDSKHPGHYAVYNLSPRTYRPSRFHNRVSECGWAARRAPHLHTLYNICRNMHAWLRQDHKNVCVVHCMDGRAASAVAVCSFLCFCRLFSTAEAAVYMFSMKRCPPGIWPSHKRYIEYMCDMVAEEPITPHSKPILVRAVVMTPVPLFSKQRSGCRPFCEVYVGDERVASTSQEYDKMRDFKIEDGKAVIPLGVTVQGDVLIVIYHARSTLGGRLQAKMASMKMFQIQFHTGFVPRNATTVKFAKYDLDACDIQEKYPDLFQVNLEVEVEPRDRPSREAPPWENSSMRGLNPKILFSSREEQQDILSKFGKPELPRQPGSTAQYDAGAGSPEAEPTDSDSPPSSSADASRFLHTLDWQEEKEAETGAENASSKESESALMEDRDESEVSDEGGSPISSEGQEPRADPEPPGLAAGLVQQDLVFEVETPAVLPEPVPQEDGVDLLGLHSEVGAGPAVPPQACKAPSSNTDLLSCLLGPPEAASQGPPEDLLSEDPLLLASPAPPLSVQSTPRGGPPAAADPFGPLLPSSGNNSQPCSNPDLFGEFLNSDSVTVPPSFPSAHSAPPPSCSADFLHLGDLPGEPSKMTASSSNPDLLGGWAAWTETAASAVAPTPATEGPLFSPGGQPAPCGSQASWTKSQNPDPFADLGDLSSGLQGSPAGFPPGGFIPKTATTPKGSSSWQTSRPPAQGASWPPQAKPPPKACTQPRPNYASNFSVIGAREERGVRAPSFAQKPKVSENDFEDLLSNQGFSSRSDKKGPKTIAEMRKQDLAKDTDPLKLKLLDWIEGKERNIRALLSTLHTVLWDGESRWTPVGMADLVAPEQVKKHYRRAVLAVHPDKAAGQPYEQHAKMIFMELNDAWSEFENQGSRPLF

Sequence of Mitogen-activated protein kinase 9 (P45984 whole entry, looked up): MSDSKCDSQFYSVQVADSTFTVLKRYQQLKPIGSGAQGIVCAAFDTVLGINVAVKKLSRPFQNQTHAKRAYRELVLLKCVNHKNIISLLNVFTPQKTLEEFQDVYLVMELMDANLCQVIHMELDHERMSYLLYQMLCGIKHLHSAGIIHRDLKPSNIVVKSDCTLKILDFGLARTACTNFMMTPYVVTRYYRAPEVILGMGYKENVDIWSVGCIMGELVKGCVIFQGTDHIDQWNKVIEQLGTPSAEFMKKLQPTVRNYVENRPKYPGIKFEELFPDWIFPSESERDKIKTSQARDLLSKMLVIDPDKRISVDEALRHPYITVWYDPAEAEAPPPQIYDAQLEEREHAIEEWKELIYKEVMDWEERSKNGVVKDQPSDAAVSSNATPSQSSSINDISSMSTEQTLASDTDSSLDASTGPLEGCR
Sequence of Tyrosine-protein kinase ABL2 (Homo sapiens) (P42684 whole entry, the tested form may be a part): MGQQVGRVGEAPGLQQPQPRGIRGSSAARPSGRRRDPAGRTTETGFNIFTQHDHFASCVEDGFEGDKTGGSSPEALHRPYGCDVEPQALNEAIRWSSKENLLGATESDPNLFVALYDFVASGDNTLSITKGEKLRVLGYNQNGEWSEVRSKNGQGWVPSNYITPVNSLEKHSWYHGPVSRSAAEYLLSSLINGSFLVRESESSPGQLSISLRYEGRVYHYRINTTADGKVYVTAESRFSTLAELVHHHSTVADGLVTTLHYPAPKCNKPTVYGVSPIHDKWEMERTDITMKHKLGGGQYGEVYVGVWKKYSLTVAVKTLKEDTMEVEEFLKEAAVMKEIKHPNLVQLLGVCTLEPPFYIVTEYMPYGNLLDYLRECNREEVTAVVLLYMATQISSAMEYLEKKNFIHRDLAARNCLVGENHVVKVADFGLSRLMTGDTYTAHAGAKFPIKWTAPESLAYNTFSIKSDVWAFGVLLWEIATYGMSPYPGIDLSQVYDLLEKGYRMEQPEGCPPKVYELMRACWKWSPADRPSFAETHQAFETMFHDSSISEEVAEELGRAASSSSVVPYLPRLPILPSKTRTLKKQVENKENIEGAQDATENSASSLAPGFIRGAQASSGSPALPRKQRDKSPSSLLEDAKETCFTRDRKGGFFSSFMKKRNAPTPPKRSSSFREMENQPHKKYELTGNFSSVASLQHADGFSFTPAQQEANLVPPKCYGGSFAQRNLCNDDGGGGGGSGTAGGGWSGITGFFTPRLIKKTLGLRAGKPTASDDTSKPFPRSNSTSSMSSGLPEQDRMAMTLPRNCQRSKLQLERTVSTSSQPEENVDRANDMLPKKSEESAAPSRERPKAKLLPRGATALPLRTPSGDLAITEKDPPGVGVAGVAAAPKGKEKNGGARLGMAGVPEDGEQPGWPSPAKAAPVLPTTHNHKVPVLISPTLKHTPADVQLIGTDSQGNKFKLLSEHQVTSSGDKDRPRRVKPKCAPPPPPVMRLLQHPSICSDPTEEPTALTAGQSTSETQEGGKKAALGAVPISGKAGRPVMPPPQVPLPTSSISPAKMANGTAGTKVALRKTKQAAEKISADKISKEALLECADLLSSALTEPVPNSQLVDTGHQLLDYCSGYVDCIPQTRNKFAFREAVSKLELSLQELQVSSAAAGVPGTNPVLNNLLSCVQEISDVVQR
Sequence of Serine/threonine-protein kinase B-raf (Homo sapiens) (P15056 whole entry): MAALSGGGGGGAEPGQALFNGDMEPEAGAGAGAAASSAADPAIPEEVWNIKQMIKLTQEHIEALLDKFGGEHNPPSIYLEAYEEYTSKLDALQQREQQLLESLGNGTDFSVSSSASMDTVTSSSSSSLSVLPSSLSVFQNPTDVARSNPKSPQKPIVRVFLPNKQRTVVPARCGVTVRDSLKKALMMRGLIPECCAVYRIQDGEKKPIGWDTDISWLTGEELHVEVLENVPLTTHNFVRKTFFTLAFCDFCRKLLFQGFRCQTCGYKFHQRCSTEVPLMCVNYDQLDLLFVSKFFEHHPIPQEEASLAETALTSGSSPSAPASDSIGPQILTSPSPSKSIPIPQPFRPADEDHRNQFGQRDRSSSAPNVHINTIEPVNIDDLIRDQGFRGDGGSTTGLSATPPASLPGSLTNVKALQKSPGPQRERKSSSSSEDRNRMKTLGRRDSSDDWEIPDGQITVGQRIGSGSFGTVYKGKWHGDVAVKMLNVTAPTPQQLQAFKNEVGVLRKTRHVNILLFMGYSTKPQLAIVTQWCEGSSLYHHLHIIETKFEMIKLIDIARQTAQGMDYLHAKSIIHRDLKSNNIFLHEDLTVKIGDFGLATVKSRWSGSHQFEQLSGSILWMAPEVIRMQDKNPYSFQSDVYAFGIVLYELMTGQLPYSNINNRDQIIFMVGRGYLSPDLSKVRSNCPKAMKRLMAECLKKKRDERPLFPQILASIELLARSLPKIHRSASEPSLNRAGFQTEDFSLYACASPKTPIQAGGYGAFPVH
Sequence of Ribosomal protein S6 kinase alpha-5 (Homo sapiens) (O75582 whole entry, looked up, the tested form may be a part): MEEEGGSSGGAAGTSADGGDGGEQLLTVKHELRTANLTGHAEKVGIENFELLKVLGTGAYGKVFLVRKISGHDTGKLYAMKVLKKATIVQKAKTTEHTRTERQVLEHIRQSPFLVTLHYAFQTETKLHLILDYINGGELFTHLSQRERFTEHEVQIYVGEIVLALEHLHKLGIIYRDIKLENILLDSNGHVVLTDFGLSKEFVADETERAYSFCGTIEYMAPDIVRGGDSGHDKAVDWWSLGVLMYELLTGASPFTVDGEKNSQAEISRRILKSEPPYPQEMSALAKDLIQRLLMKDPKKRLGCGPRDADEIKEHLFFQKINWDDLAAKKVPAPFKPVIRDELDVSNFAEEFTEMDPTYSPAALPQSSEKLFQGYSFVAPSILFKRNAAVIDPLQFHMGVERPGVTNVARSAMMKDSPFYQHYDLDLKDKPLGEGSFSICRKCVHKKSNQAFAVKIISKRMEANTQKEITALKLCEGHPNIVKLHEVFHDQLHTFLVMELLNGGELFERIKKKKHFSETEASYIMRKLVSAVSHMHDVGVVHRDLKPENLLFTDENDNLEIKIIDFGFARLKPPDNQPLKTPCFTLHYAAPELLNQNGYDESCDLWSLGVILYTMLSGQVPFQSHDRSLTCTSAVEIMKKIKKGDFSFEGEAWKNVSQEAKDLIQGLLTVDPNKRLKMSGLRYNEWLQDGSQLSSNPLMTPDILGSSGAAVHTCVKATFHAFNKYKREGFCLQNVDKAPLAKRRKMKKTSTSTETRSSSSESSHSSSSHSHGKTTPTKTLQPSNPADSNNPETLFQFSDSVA
Sequence of Tyrosine-protein kinase Fer (Homo sapiens) (P16591 whole entry, looked up): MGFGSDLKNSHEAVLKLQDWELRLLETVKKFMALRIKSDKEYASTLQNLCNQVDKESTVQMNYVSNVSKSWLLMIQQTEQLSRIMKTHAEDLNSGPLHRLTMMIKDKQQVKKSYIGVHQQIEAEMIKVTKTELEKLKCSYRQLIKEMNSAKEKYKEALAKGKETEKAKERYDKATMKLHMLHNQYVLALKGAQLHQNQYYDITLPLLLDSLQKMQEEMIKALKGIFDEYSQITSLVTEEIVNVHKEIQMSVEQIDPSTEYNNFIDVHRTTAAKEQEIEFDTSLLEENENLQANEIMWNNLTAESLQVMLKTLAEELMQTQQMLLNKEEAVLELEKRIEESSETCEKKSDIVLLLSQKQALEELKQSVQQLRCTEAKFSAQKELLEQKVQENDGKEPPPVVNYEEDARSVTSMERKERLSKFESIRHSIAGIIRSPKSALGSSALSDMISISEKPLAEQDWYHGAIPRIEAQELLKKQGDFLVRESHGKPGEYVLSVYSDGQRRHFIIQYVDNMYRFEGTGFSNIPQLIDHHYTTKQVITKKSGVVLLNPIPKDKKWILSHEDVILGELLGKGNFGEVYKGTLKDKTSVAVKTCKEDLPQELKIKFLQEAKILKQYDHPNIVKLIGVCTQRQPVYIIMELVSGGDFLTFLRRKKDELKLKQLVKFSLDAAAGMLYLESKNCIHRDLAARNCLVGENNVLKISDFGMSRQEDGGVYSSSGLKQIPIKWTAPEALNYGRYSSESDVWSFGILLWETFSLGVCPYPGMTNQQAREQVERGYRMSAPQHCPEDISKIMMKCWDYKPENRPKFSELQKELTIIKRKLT
Sequence of Dual specificity protein kinase CLK3 (Homo sapiens) (P49761 whole entry, looked up): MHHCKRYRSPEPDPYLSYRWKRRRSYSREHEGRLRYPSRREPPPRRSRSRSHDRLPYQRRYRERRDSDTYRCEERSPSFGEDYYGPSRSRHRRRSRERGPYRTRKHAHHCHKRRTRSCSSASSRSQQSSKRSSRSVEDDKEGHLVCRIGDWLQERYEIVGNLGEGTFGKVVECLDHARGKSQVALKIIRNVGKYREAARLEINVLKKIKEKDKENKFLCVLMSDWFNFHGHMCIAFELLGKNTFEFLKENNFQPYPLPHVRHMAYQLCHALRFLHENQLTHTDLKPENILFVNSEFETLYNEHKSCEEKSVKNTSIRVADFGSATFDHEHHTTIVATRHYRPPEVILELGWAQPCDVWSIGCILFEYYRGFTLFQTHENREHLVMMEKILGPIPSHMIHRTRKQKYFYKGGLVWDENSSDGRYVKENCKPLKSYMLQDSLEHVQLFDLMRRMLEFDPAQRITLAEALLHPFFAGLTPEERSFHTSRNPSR

SMILES	inhibition [1] [%]	inhibition [2] [%]	inhibition [3] [%]	inhibition [4] [%]	inhibition [5] [%]	inhibition [6] [%]	inhibition [7] [%]	inhibition [8] [%]
O[C@H]1CC[C@H](Nc2nccc(-n3nnc4ccccc43)n2)CC1	< 50	< 50	82	< 50	< 50	< 50	99	100
N[C@H]1CC[C@H](Nc2nccc(-n3nnc4ccccc43)n2)CC1	< 50	< 50	94	< 50	89	70	100	91
O=C([C@H]1CC[C@H](Nc2nccc(-n3nnc4ccccc43)n2)CC1)N1CCOCC1	< 50	< 50	< 50	< 50	< 50	< 50	98	100
CS(=O)(=O)CCCOc1cccc2c1ccn2-c1ccnc(N[C@H]2CC[C@H](C(=O)N3CCC(O)CC3)CC2)n1							> 85	
O[C@H]1CC[C@H](Nc2nccc(-n3ncc4ccccc43)n2)CC1	< 50	< 50	< 50	< 50	< 50	< 50	99	100
O[C@H]1CC[C@H](Nc2nccc(-c3n[nH]c4ccccc34)n2)CC1	97	< 50	94	< 50	< 50	< 50	93	100
O[C@H]1CC[C@H](Nc2nccc(-n3ccc4ccccc43)n2)CC1	< 50	< 50	< 50	< 50	< 50	< 50	99	91
